# ROMK primary – ROMK potassium channel modulators, primary screen, cell-based, thallium flux, MLSMR library; ATP-sensitive inward rectifier potassium channel 1 (Homo sapiens), P48048; Tet-inducible ROMK, thallium flux fluorescence; actives lie on both sides; B-score at 10 µM; 130,000 tested, 2% active;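 active = signal ratio slope over the read window, or its plate-corrected B-score, at least 3 SD from the plate mean, either direction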;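 note: B-score of the F/F0 ratio slope over 7 to 12 s after thallium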
# Target sequence (P48048 whole entry, looked up): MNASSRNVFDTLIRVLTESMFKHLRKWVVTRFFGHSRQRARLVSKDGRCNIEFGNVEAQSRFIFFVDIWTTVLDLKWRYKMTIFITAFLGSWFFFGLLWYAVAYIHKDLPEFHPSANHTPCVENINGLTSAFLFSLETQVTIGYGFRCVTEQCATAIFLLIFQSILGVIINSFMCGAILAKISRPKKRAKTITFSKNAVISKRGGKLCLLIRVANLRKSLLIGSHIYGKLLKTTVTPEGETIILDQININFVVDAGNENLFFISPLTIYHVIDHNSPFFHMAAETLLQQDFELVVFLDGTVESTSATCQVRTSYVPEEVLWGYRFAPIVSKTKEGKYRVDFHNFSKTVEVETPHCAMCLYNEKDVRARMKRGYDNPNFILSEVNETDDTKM
# Calb biofilm kill – clotrimazole potentiators killing C. albicans biofilm, primary screen, 4-compound mixtures. C. albicans biofilm persisters + clotrimazole, fluorescence viability; primary screen in compound mixtures of four per well. inhibition, % at 7.6 µM. 120,000 tested, 0.02% active. AID 1242, 2008;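 active = inhibition above 30.3% in the primary screen of four-compound pools, then above 30% when the compound was retested; inconclusive = passed the primary limit but could not be retested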;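 note: compounds exposed to preformed 24 h biofilms for 48 h; 0% = untreated biofilm control and 100% = clotrimazole plus chlorhexidine kill blank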
#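 Assay system: C. albicans biofilms / Medium: RPMI/MOPS medium, pH 7.0 / Schedule: biofilm formation 24 h, compound exposure 48 h, 37 °C / Measured by: Alamar Blue fluorescence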
# ROMK hit retest – ROMK channel modulator hit retest, confirmation, cell-based, thallium flux, duplicate, resupplied hits. fluorescence ratio; active compounds read low. 3,000 tested, 54% active. normalized thallium flux (F/F0 slope) at 10 µM. shares compounds with ROMK primary;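 active = Flux at 10 µM at least 3 SD below or above vehicle control mean in one or both replicates; inconclusive = no clear call, values can overlap the other calls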
# * marks the source's active call; other numbers are inactive results; u = inconclusive; x = no result given. The sample as a whole holds a higher share of hits than the screen did.
SMILES,ROMK primary,Calb biofilm kill,ROMK hit retest
CCN=c1scc(-c2ccc3c(c2)NC(=O)CO3)n1N=C1CCCC1,x,x,0.079
COc1cc2cc(CN(CCc3cccc(C)c3)C(=S)NCCCN3CCOCC3)c(=O)[nH]c2cc1OC,-0.0295,19.4,x
COc1ccc(NCc2nn(CC(=O)c3ccc(Br)cc3)c3[n+]2CCCCC3)cc1,-0.147,2.9,x
Cc1cc(Br)c(OCC(=O)NN)c2c1CCC2,x,11.0,x
c1cc2c3c(cccc3c1)NC1(CCC3(CC1)Nc1cccc4cccc(c14)N3)N2,x,8.4,0.0495*
Cc1cc(/C=N/NC(N)=O)c(C)n1-c1ccc(F)cc1,2.89*,10.0,u
O=C(Nc1nc2n(n1)C(c1ccccc1)C=C(c1ccccc1)N2)c1ccco1 (configuration not stated),x,x,0.0655*
Cc1cccc(NC(=O)C(C)OC(=O)c2ccccc2NS(=O)(=O)c2cc(C)c(C)c([N+](=O)[O-])c2)c1 (configuration not stated),-2.99*,-5.0,0.0613*
COc1ccc(N=Cc2oc3ccc4ccccc4c3c2O)cc1,-3.52*,15.8,0.0527*
Oc1c(CN2CCCCC2)cc(COCc2ccccc2)c2cccnc12,-4.45*,x,0.0705
O=P(OC1CCCCC1)(OC1CCCCC1)C(Nc1ccccc1)c1cccnc1 (configuration not stated),x,9.4,u
COc1ccc(S(=O)CC(=O)Nc2ccc(Cl)cc2Cl)cc1 (configuration not stated),0.348,19.1,x
Cc1ccc(-c2ccc(C(=O)O)[nH]2)cc1,0.297,x,x
CCOC(=O)C(=Cc1ccc(-n2cncn2)cc1)C(=O)OCC,-5.08*,8.4,0.0625*
COc1cccc(CNCCNC(=O)c2ccco2)c1OC,2.93*,x,0.0778
CCOC(=O)N1CCN(C(=O)/C(=C\c2ccc(SC)cc2)NC(=O)c2ccccc2)CC1,x,18.5,x
CC(=O)N1CCN(CC(=O)Nc2ccccc2Sc2ccccc2)CC1,0.0662,9.2,x
O=C(NC(Nc1nc2ccc([N+](=O)[O-])cc2s1)(C(F)(F)F)C(F)(F)F)c1cccnc1,-1.59,41.0,x
Cc1ccc(-n2nc(-c3ccco3)cc2C(=O)O)c(C)c1,-0.273,16.2,x
CCNC(=O)c1cc2c(=O)n3cccc(C)c3nc2n(CCc2ccccc2)c1=N,-2.38,x,x
O=C(CNc1ccc(Cl)cc1)c1ccc(Br)cc1,2.69*,15.5,0.086
O=C1OCC2=C1C(c1ccccc1)CC(=O)N2c1ccccc1 (configuration not stated),-0.357,10.5,x
CCN1CC=C2C(C1)C(c1ccc(Cl)s1)C(C#N)=C(N)C2(C#N)C#N (configuration not stated),x,x,0.0394*
Cc1cc(C)c(C(=O)CN2C(=O)NC3(CCCCCC3)C2=O)cc1C,0.0372,12.4,x
O=C1N=C(C=c2ccc(=Cc3[nH]c(=O)[nH]c3O)cc2)C(=O)N1,x,10.6,x
SMILES,ROMK primary,Calb biofilm kill,ROMK hit retest
CCN(CC)S(=O)(=O)c1ccc(C)c(NS(=O)(=O)c2cc(/C=C/C(=O)O)cc(OC)c2OC)c1,1.09,12.7,x
Cc1noc(C)c1COc1ccc(C(=O)OC(C)C(=O)Nc2ccc(S(=O)(=O)N3CCOCC3)cc2)cc1 (configuration not stated),x,11.7,x
Cn1c(=O)c2c(nc(Br)n2CCCc2ccccc2)n(C)c1=O,-4.13*,x,0.0633*
O=C(O)CCCCCN1C(=O)C2CCCCC2C1=O (configuration not stated),0.7,14.4,x
C(#CCN1CCOCC1)COC(c1ccccc1)c1ccccc1,x,16.5,x
CCOC(=O)c1sc2nc3c(SCCC(=O)O)cc(C(=O)c4cc(OC)ccc4O)cn3c(=O)c2c1C,0.029,12.4,x
CCN(CC)CCN1C2=C(C(=O)CC(C)(C)C2)C(c2cccc(F)c2)C2=C1CC(C)(C)CC2=O,-0.895,10.5,x
COc1cc(NC(=O)CSc2ncnc3c2cnn3Cc2ccccc2)cc(OC)c1,0.103,x,x
CCOC(=O)c1nn(-c2ccc(F)cc2)c(=O)c2c(N)scc12,0.889,18.7,x
CCCC(=O)OCCNc1cc(Sc2nccn2C)c2nonc2c1[N+](=O)[O-],-4.7*,9.1,0.0505*
CCN1CCN(C(=O)/C(C#N)=C/c2ccc(OC(F)F)cc2)CC1,-3.62*,14.4,0.0469*
COc1ccc(-c2nc3ccccc3n2Cc2ccccc2)cc1,-0.583,x,x
O=C(CC1SC(=NCCc2ccccc2)N(/N=C/c2cccs2)C1=O)Nc1ccc(Cl)cc1 (configuration not stated),x,15.3,x
C(#CCN1CCOCC1)COCCOC(c1ccccc1)c1ccccc1,1*,x,0.0759
Cc1[nH]n(-c2ncc(-c3ccccc3)s2)c(=O)c1C(c1ccc(Cl)cc1)C(C#N)C#N (configuration not stated),-2.33,18.2,x
CC(=O)/C=C1/C(=O)Nc2ccccc21,-3.79*,17.9,0.0343*
COc1ccc(Oc2ccccc2C=O)cc1,x,x,u
Cc1ccc2c(c1)c1c3n2CCCNC3CCC1 (configuration not stated),-2.09*,x,0.0604*
N#C/C(=C\c1cccnc1)c1nc2ccccc2[nH]1,x,4.9,x
Cc1ccc(-n2cccc2/C=C2/C(=N)N3C(=NC2=O)SN=C3S(C)(=O)=O)cc1Cl,x,12.6,0.0754
COc1ccc(S(=O)(=O)N2CCCCCC2)cc1C(=O)OC(C)C(N)=O (configuration not stated),x,18.2,x
Cc1cccc2cc(C#N)c(NCCCNS(=O)(=O)c3ccc(Cl)cc3)nc12,x,12.8,x
CC(C)OCCCNC1=C(Cl)C(=O)c2ccccc2C1=O,x,5.3,x
O=C(O)[C@H](Cc1ccccc1)NC(=O)N1CCN(c2cccc(C(F)(F)F)c2)CC1,x,18.6,x
O=C(Nc1cccc(O)c1)c1cc(S(=O)(=O)N2CCCC2)ccc1Cl,3.35*,x,0.101*
SMILES,ROMK primary,Calb biofilm kill,ROMK hit retest
Cc1ccc(-c2nnc(SCC(=O)N/N=C/c3ccc(C)s3)n2-c2ccc(C)cc2)cc1,x,16.3,x
Cc1[nH]c2ccccc2c1C(=O)COC(=O)c1c(-c2c(F)cccc2Cl)noc1C,x,12.4,x
Brc1ccc(Cn2c(-c3cncs3)nc3ccccc32)cc1,x,4.6,x
Cc1ccc(C2(CCN)CCOC(C(C)C)C2)cc1 (configuration not stated),x,8.2,x
O=C(Nc1ccc(Cl)cc1Cl)N1CCN(c2ncccn2)CC1,-3.8*,23.6,0.0741
O=C(N=Nc1c(O)n(Cc2ccccc2)c2ccccc12)c1ccc(O)cc1,0.186,19.4,x
COc1ccc(-n2c3c(c(=O)[nH]c2=O)C(NC(=O)c2ccncc2)(C(F)(F)F)C(=O)N3)cc1 (configuration not stated),0.961,9.2,x
NC(=O)c1cc(NC(=O)c2ccc(NS(=O)(=O)c3cccs3)cc2)cc(C(N)=O)c1,x,14.1,x
O=C1C=CC(=O)N1N(c1ccccc1)c1ccccc1,x,11.8,x
CCCc1nn(C)c(C(N)=O)c1[N+](=O)[O-],x,10.6,x
CCN(CC)S(=O)(=O)c1ccc(N2CCCC2)c(C(=O)OCC(=O)Nc2cc(C)on2)c1,x,16.5,x
O=C(NCc1ccccn1)C1CC(c2ccccc2O)=NO1 (configuration not stated),2.56*,29.1,0.0877
COC(=O)C1=C(Nc2cc(Cl)cc(Cl)c2)CSC1,0.423,27.3,x
O=C(O)/C(=N/NC(=O)c1ccc(Cl)cc1)c1ccccc1,x,17.8,x
CC(=O)Nc1cccc2c1C(=O)N(c1ccc(C)cc1)C2=O,-2.65*,7.0,0.0761
O=[N+]([O-])c1ccc(S(=O)(=O)CC(CN2CCCCC2)N2CCCCC2)cc1 (configuration not stated),-4.77*,-2.6,0.0529*
N#CCC(=O)Nc1ccc(C(=O)NCC(c2ccco2)N2CCCCC2)cc1 (configuration not stated),0.791,19.1,x

# Source: PubChem
